# Measurements as given in ChEMBL document CHEMBL3272112, “Cycloalkanones. 8. Hypocholesterolemic activity of long-chain ketones related to pentadecanone” (J Med Chem, 1976).
# Experiments:
# [1] = tested on: Rattus norvegicus; assay: Hypocholesterolemic activity in Sprague-Dawley rat assessed as serum cholesterol level at 1 mg/kg/day, po administered via intubation measured on day 4 by Liebermann-Burchard method relative to control; assay type: functional
# Procedure, shortened: (§1)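 Male Sprague-Dawley rats given compound homogenized in 1% CMC once daily at 11:00 a.m. by oral intubation needle (0.2 cc), doses calculated on weekly body weights; tail-vein blood drawn 24 h after last dose; nonhemolyzed serum (30 μ) assayed by modified Liebermann-Burchard method; N = 8; % of control, mean ± SD; Student's t test.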
# [2] = tested on: Rattus norvegicus; assay: Hypocholesterolemic activity in Sprague-Dawley rat assessed as serum cholesterol level at 10 mg/kg/day, po administered via intubation measured on day 16 by Liebermann-Burchard method relative to control; assay type: functional; procedure, shortened: as §1
# [3] = tested on: Rattus norvegicus; assay: Toxicity in Sprague-Dawley rat assessed as increase in body weight at 10 mg/kg/day measured on day 10 (reference value: 160 +/- 13%); assay type: organism-based; conditions: in vivo
# [4] = tested on: Rattus norvegicus; assay: Hypocholesterolemic activity in Sprague-Dawley rat assessed as serum cholesterol level at 5 mg/kg/day, po administered via intubation measured on day 4 by Liebermann-Burchard method relative to control; assay type: functional; procedure, shortened: as §1
# [5] = tested on: Rattus norvegicus; assay: Hypocholesterolemic activity in Sprague-Dawley rat assessed as serum cholesterol level at 5 mg/kg/day, po administered via intubation measured on day 10 by Liebermann-Burchard method relative to control; assay type: functional; procedure, shortened: as §1
# [6] = tested on: Rattus norvegicus; assay: Hypocholesterolemic activity in Sprague-Dawley rat assessed as serum cholesterol level at 50 mg/kg/day, po administered via intubation measured on day 10 by Liebermann-Burchard method relative to control; assay type: functional; procedure, shortened: as §1
# [7] = tested on: Rattus norvegicus; assay: Hypocholesterolemic activity in Sprague-Dawley rat assessed as serum cholesterol level at 1 mg/kg/day, po administered via intubation measured on day 16 by Liebermann-Burchard method relative to control; assay type: functional; procedure, shortened: as §1
# [8] = tested on: Rattus norvegicus; assay: Hypocholesterolemic activity in Sprague-Dawley rat assessed as serum cholesterol level at 20 mg/kg/day, po administered via intubation measured on day 16 by Liebermann-Burchard method relative to control; assay type: functional; procedure, shortened: as §1
# [9] = tested on: Rattus norvegicus; assay: Hypocholesterolemic activity in Sprague-Dawley rat assessed as serum cholesterol level at 50 mg/kg/day, po administered via intubation measured on day 16 by Liebermann-Burchard method relative to control; assay type: functional; procedure, shortened: as §1
# [10] = tested on: Rattus norvegicus; assay: Toxicity in Sprague-Dawley rat assessed as increase in body weight at 5 mg/kg/day administered for 16 days measured on day 16 post last dose (reference value: 195 +/- 16%); assay type: organism-based; conditions: in vivo, 384 h
# [11] = tested on: Rattus norvegicus; assay: Toxicity in Sprague-Dawley rat assessed as food intake at 1 mg/kg/day measured after 1 week (reference value: 20.9 +/- 4.9 g/day); assay type: organism-based; conditions: in vivo, 168 h
# [12] = tested on: Rattus norvegicus; assay: Toxicity in Sprague-Dawley rat assessed as food intake at 5 mg/kg/day measured after 1 week (reference value: 20.9 +/- 4.9 g/day); assay type: organism-based; conditions: in vivo, 168 h
# [13] = tested on: Rattus norvegicus; assay: Toxicity in Sprague-Dawley rat assessed as food intake at 20 mg/kg/day measured after 1 week (reference value: 20.9 +/- 4.9 g/day); assay type: organism-based; conditions: in vivo, 168 h
# [14] = tested on: Rattus norvegicus; assay: Toxicity in Sprague-Dawley rat assessed as food intake at 50 mg/kg/day measured after 1 week (reference value: 20.9 +/- 4.9 g/day); assay type: organism-based; conditions: in vivo, 168 h
# [15] = tested on: Rattus norvegicus; assay: Toxicity in Sprague-Dawley rat assessed as food intake at 1 mg/kg/day measured after 2 weeks (reference value: 24.8 +/- 1.1 g/day); assay type: organism-based; conditions: in vivo, 336 h
# [16] = tested on: Rattus norvegicus; assay: Toxicity in Sprague-Dawley rat assessed as food intake at 20 mg/kg/day measured after 2 weeks (reference value: 24.8 +/- 1.1 g/day); assay type: organism-based; conditions: in vivo, 336 h
# [17] = tested on: Rattus norvegicus; assay: Toxicity in Sprague-Dawley rat assessed as increase in liver weight at 10 mg/kg/day administered for 16 days measured on day 16 post last dose relative to total body weight (reference value: 4.35 +/- 0.39%); assay type: organism-based; conditions: in vivo, 384 h
# [18] = tested on: Rattus norvegicus; assay: Toxicity in Sprague-Dawley rat assessed as change in heart weight at 10 mg/kg/day administered for 16 days measured on day 16 post last dose relative to total body weight (reference value: 0.39 +/- 0.04%); assay type: organism-based; conditions: in vivo, 384 h
# [19] = tested on: Rattus norvegicus; assay: Toxicity in Sprague-Dawley rat assessed as effect on DNA level in liver at 10 mg/kg/day measured after 16 days (reference value: 100 +/- 2%); assay type: organism-based; conditions: in vivo, 384 h
# [20] = tested on: Rattus norvegicus; assay: Toxicity in Sprague-Dawley rat assessed as effect on lipid level in liver at 10 mg/kg/day measured after 16 days (reference value: 100 +/- 13%); assay type: organism-based; conditions: in vivo, 384 h
# [21] = tested on: Rattus norvegicus; assay: Toxicity in Sprague-Dawley rat assessed as effect on glycogen level in liver at 10 mg/kg/day measured after 16 days (reference value: 100 +/- 26%); assay type: organism-based; conditions: in vivo, 384 h
# [22] = tested on: Rattus norvegicus; assay: Toxicity in Sprague-Dawley rat assessed as effect on protein level in liver at 10 mg/kg/day measured after 16 days (reference value: 100 +/- 5%); assay type: organism-based; conditions: in vivo, 384 h
# [23] = tested on: Rattus norvegicus; assay: Effect on serum triglyceride level in Sprague-Dawley rat at 10 mg/kg/day measured on day 16 (reference value: 100 +/- 21%); assay type: functional
# [24] = organism: Rattus norvegicus; assay: Disruption of rat liver cell membrane assessed as unlysed cells at 25 mg per gram of tissue measured at 15 mins (reference value: 91 +/- 6%); assay type: functional
# Procedure, shortened: (§2)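 Rat liver 10% homogenate in 0.25 M sucrose + 0.001 M EDTA, pH 7.2, incubated at 37°C with Hanke's buffer pH 7.2 and drug suspended in 1% CMC (dose as mg drug per g wet liver); turbidity read as absorbance at 660 nm over 0–4 hr, falling absorbance taken as lysis; expressed as % unlysed cells; vehicle 1% CMC control.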
# [25] = organism: Rattus norvegicus; assay: Disruption of rat liver cell membrane assessed as unlysed cells at 5 mg per gram of tissue measured at 30 mins (reference value: 93 +/- 7%); assay type: functional; procedure, shortened: as §2
# [26] = organism: Rattus norvegicus; assay: Disruption of rat liver cell membrane assessed as unlysed cells at 5 mg per gram of tissue measured at 1 hr (reference value: 90 +/- 4%); assay type: functional; procedure, shortened: as §2
# [27] = organism: Rattus norvegicus; assay: Disruption of rat liver cell membrane assessed as unlysed cells at 10 mg per gram of tissue measured at 2 hrs (reference value: 77 +/- 8%); assay type: functional; procedure, shortened: as §2
# [28] = organism: Rattus norvegicus; assay: Disruption of rat liver cell membrane assessed as unlysed cells at 25 mg per gram of tissue measured at 2 hrs (reference value: 77 +/- 8%); assay type: functional; procedure, shortened: as §2
# [29] = organism: Rattus norvegicus; assay: Disruption of rat liver cell membrane assessed as unlysed cells at 5 mg per gram of tissue measured at 4 hrs (reference value: 17 +/- 4%); assay type: functional; procedure, shortened: as §2
# [30] = organism: Rattus norvegicus; assay: Disruption of rat liver cell membrane assessed as unlysed cells at 25 mg per gram of tissue measured at 4 hrs (reference value: 17 +/- 4%); assay type: functional; procedure, shortened: as §2
# [31] = organism: Rattus norvegicus; assay: Disruption of rat liver lysosomal membrane assessed as free acid phosphatase activity at 5 mg per gram of tissue measured after 1 hr (reference value: 100 +/- 16%); assay type: functional, tissue-based
# Procedure, shortened: (§3)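 10% rat liver homogenate incubated with Hanke's buffer pH 7.2 and drug suspension in 1% CMC in a shaker at 37°C; aliquot removed after 1 hr and percent free (unbound) acid phosphatase activity determined as an index of lysosomal membrane rupture.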
# [32] = organism: Rattus norvegicus; assay: Disruption of rat liver lysosomal membrane assessed as free acid phosphatase activity at 10 mg per gram of tissue measured after 1 hr (reference value: 100 +/- 16%); assay type: functional, tissue-based; procedure, shortened: as §3
# [33] = Toxicity in CF1 mouse; assay type: organism-based; conditions: in vivo
# Procedure, shortened: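 Male CF1 mice; acute lethality measured and LD50 calculated by the Litchfield and Wilcoxon method.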
structure (smiles),measurement,setting,value
CCCCCCCCCCCCCCC(C)=O,Activity,[1],82%
same,Activity,[2],58%
same,Activity,[3],145%
same,Activity,[4],74%
same,Activity,[5],78%
same,Activity,[6],74%
same,Activity,[7],71%
same,Activity,[8],69%
same,Activity,[9],68%
same,Activity,[10],244%
same,Activity,[11],22.3 g/day
same,Activity,[12],21.8 g/day
same,Activity,[13],21.4 g/day
same,Activity,[14],22.5 g/day
same,Activity,[15],26.6 g/day
same,Activity,[16],24.2 g/day
same,Activity,[17],4.39%
same,Activity,[18],0.39%
same,Activity,[19],114%
same,Activity,[20],101%
same,Activity,[21],105%
same,Activity,[22],107%
same,Activity,[23],120%
same,Activity,[24],97%
same,Activity,[25],93%
same,Activity,[26],91%
same,Activity,[27],77%
same,Activity,[28],85%
same,Activity,[29],17%
same,Activity,[30],18%
same,Activity,[31],85%
same,Activity,[32],89%
same,LD50,[33],1750 mg/kg
